Assay results taken from ChEMBL document CHEMBL1155311, “Synthesis and evaluation of N-[(1S,2S)-3-(4-chlorophenyl)-2-(3-cyanophenyl)-1-methylpropyl]-2-methyl-2-aminopropanamide as human cannabinoid-1 receptor (CB1R) inverse agonists” (Bioorg Med Chem Lett, 2009).

Columns and labels:
Cannabinoid receptor 2 = Cannabinoid receptor 2 (Homo sapiens, UniProt P34972); assay: Displacement of [3H]CP-55940 from recombinant human CB2 receptor expressed in CHO cell; format: cell-based
Cannabinoid receptor 1 [1] = target: T1, Cannabinoid receptor 1 (Homo sapiens, UniProt P21554); assay: Displacement of [3H]CP-55940 from recombinant human CB1 receptor expressed in CHO cells; format: cell-based
Homo sapiens = organism: Homo sapiens; assay: Selectivity ratio of IC50 of human recombinant CB2 receptor to IC50 of human recombinant CB1 receptor
Liver microsomes [2] = assay: Metabolic stability in rat liver microsomes assessed as glucuronide formation; format: ADME, Microsome
Method in brief: (§1)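 Rat or human liver microsomes (1 mg/mL protein) were incubated in 100 mM potassium phosphate, pH 7.4, with 10 mM MgCl2, alamethicin, 5 mM D-saccharic acid 1,4-lactone and 3 mM UDPGA. Incubation ran 90 min at 37 °C with shaking and was quenched with 2 volumes of cold acetonitrile. After centrifugation, glucuronide was detected in the supernatant by LC–MS/MS.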

Liver microsomes [3] = assay: Metabolic stability in human liver microsomes assessed as glucuronide formation; format: ADME, Microsome; method in brief: as §1
Cannabinoid receptor 1 [4] = target: T1, Cannabinoid receptor 1; assay: Inverse agonist activity at human CB1 receptor assessed as forskolin-induced cAMP level by adenylyl cyclase activation flash plate assay; format: functional
Cytochrome P450 3A4 = Cytochrome P450 3A4 (Homo sapiens, UniProt P08684); assay: Inhibition of CYP3A4; format: ADME
Chain of Cytochrome P450 3A4 (P08684 whole entry): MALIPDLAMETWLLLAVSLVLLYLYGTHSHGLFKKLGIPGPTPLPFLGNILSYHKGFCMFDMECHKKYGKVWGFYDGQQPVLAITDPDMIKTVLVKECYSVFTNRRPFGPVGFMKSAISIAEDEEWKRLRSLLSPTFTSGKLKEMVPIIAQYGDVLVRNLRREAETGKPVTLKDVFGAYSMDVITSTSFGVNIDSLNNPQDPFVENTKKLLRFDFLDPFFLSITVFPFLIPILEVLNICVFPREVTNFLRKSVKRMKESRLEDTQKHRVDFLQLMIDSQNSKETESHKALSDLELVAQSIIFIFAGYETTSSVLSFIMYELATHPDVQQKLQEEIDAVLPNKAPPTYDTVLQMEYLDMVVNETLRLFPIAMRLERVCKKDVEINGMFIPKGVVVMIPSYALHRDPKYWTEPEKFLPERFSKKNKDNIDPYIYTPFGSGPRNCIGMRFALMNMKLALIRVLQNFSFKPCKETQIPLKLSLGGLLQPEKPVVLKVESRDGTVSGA

T1 sequence (P21554 whole entry): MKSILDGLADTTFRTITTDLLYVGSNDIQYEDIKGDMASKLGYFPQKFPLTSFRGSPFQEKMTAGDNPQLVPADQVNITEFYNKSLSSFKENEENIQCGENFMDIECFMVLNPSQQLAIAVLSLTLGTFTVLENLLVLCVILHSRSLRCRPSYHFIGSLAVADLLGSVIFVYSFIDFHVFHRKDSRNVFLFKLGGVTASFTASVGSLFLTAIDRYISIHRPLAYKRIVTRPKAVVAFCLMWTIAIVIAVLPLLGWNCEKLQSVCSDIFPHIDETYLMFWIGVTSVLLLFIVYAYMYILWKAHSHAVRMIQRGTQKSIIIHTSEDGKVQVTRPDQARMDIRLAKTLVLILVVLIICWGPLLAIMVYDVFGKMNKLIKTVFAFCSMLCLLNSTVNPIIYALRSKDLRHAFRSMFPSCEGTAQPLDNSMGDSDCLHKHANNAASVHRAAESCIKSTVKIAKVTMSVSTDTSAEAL
Chain of Cannabinoid receptor 2 (P34972 whole entry): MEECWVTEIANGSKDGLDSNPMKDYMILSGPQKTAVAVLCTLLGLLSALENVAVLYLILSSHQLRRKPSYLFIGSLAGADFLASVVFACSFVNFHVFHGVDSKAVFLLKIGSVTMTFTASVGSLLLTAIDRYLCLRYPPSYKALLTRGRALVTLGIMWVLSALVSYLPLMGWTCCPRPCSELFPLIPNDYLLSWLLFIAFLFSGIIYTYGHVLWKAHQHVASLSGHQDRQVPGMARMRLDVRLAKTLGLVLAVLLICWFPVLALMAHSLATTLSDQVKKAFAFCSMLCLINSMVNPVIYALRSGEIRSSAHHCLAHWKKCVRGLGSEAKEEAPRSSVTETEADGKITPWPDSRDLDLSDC

SMILES	IC50 (Cannabinoid receptor 2) [nM]	IC50 (Cannabinoid receptor 1 [1]) [nM]	Ratio IC50 (Homo sapiens)	Stability (Liver microsomes [2])	Stability (Liver microsomes [3])	EC50 (Cannabinoid receptor 1 [4]) [nM]	IC50 (Cytochrome P450 3A4) [nM]
C[C@H](NC(=O)C(C)(C)Nc1nc2ccccc2n1C)[C@@H](Cc1ccc(Cl)cc1)c1cccc(C#N)c1	1410	97	15	–	–	–	–
C[C@H](NC(=O)C(C)(C)Nc1ccccn1)[C@@H](Cc1ccc(Cl)cc1)c1cccc(C#N)c1	1830	49	37	Stable	Stable	–	–
C[C@H](NC(=O)C(C)(C)Nc1ccon1)[C@@H](Cc1ccc(Cl)cc1)c1cccc(C#N)c1	3210	47.7	67	–	–	–	–
Cc1cc(NC(C)(C)C(=O)N[C@@H](C)[C@@H](Cc2ccc(Cl)cc2)c2cccc(C#N)c2)n[nH]1	–	–	20	–	–	–	–
C[C@H](NC(C)(C)C(=O)Nc1cc(-c2ccccc2)on1)[C@@H](Cc1ccc(Cl)cc1)c1cccc(C#N)c1	2310	136	17	–	–	–	–
C[C@H](NC(=O)C(C)(C)Nc1cc(C(C)(C)C)on1)[C@@H](Cc1ccc(Cl)cc1)c1cccc(C#N)c1	254	8.6	30	–	–	3.5	–
C[C@H](NC(=O)C(C)(C)Nc1ncc(C(F)(F)F)cc1Cl)[C@@H](Cc1ccc(Cl)cc1)c1cccc(C#N)c1	419	17.9	23	–	–	–	–
C[C@H](NC(=O)C(C)(C)Nc1ccc(C(F)(F)F)cn1)[C@@H](Cc1ccc(Cl)cc1)c1cccc(C#N)c1	322	7.5	43	–	–	3.2	2030
C[C@H](NC(=O)C(C)(C)Nc1cc2ccccc2cn1)[C@@H](Cc1ccc(Cl)cc1)c1cccc(C#N)c1	117	10.1	12	–	–	1.9	–
C[C@H](NC(=O)C(C)(C)Nc1cc(C(F)(F)F)ccn1)[C@@H](Cc1ccc(Cl)cc1)c1cccc(C#N)c1	353	1.6	221	Stable	Stable	0.9	–
C[C@H](NC(=O)C(C)(C)Nc1cc(-c2ccccc2)on1)[C@@H](Cc1ccc(Cl)cc1)c1cccc(C#N)c1	234	186	1.3	–	–	–	–
Cc1cc(NC(C)(C)C(=O)N[C@@H](C)[C@@H](Cc2ccc(Cl)cc2)c2cccc(C#N)c2)[nH]n1	6110	301	–	–	–	–	–
C[C@H](NC(=O)C(C)(C)Nc1ccncn1)[C@@H](Cc1ccc(Cl)cc1)c1cccc(C#N)c1	14000	49.2	286	Stable	Stable	–	–
C[C@H](NC(C)(C)C(=O)Nc1ccc(C(F)(F)F)cn1)[C@@H](Cc1ccc(Cl)cc1)c1cccc(C#N)c1	1720	132	13	–	–	–	> 35000
Cc1cc(NC(C)(C)C(=O)N[C@@H](C)[C@@H](Cc2ccc(Cl)cc2)c2cccc(C#N)c2)on1	3860	46.1	84	–	–	–	–
Cc1ccnc(NC(C)(C)C(=O)N[C@@H](C)[C@@H](Cc2ccc(Cl)cc2)c2cccc(C#N)c2)c1	547	37.7	15	–	–	–	–
C[C@H](NC(=O)C(C)(C)Nc1ncc(Cl)cc1Cl)[C@@H](Cc1ccc(Cl)cc1)c1cccc(C#N)c1	699	12.2	57	–	–	–	–
Cc1cc(NC(C)(C)C(=O)N[C@@H](C)[C@@H](Cc2ccc(Cl)cc2)c2cccc(C#N)c2)no1	5160	19.5	265	–	–	–	–
C[C@H](NC(=O)C(C)(C)Nc1ccnn1C)[C@@H](Cc1ccc(Cl)cc1)c1cccc(C#N)c1	13300	203	65	–	–	–	–
C[C@H](NC(=O)C(C)(C)NCCCN(C)C)[C@@H](Cc1ccc(Cl)cc1)c1cccc(C#N)c1	25900	2980	8.7	–	–	–	–
